Compound activity: PubChem, The Scripps Research Institute Molecular Screening Center
M18AAP inhibitor = blocks P. falciparum M18 aspartyl aminopeptidase; recombinant PfM18AAP, H-Glu-NHMec fluorogenic cleavage; inhibition, % at 7.35 µM; 290,000 tested, 1.2% active;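 active = inhibition above the campaign mean inhibition over all tested compounds plus 3 SD, cut at about 28% in these data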
Fh CTSL1 inh = blocks F. hepatica cathepsin L1 in PFM18AAP counter-screen | recombinant F. hepatica cathepsin L1, Z-Leu-Arg-MCA fluorescence | inhibition, % at 5.96 µM | 300,000 tested, 0.49% active;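 active = inhibition above the mean of all tested compounds plus 3 SD, set per screening campaign, cut at about 17% in these data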
IMP-1 inhibitor = inhibitors of Pseudomonas aeruginosa IMP-1 metallo-beta-lactamase; inhibition, % at 5.6 µM; 290,000 tested, 0.45% active; purified IMP-1, nitrocefin hydrolysis, epi-absorbance fluorescence;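 active = inhibition above the mean plus 3 SD of all compounds in the same screening run, cut at about 4.5% in these data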
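Assay system: purified IMP-1; Quantity: IMP-1 0.2 nM before substrate addition; Medium: HEPES buffer pH 7.1 with ZnSO4 and Brij 35; Incubation: 15 min enzyme–compound preincubation, then 25 min nitrocefin reaction, 25 °C; Signal: fluorescence quenching readout, ex 480/em 530 nm; Controls: DMSO with and without IMP-1; Repeats: singlicate testing.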
VIM-2 inhibitor = blocks Pseudomonas aeruginosa VIM-2 metallo-beta-lactamase. AID 1527. purified VIM-2, nitrocefin hydrolysis, epi-absorbance fluorescence. 290,000 tested, 0.89% active. inhibition, % at 5.6 µM;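 active = inhibition above the mean of all tested compounds plus 3 SD, cutoff set per screening run, cut at about 7.5% in these data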;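 also: red hydrolysis product quenches plate fluorescence so inhibitors raise well fluorescence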
Large screens that a line does not name were inactive. The list is not random: actives were taken first. Their share in the collection is about 2.7%.

CCN1C(=O)CC(NCc2ccc3c(c2)OCO3)C1=O (stereo not given)	none
COc1ccc(OC)c(NC(=O)COC(=O)c2c3c(nc4ccccc24)CCCC3)c1	none
COc1ccc(CCN2CC(C(=O)NC3CCCCC3)CC2=O)cc1OC (stereo not given)	none
O=C(CN1C(=O)NC2(CCc3ccccc32)C1=O)Nc1cc(C(F)(F)F)ccc1N1CCOCC1 (stereo not given)	none (no result: M18AAP inhibitor, IMP-1 inhibitor, VIM-2 inhibitor)
COC(=O)c1ccc2c(=O)[nH]c(COC(=O)c3c(-c4ccccc4Cl)noc3C)nc2c1	none (no result: M18AAP inhibitor, IMP-1 inhibitor, VIM-2 inhibitor)
Cc1ccc2c(c1)-c1c(cnn1CC(=O)N(CCC#N)c1ccccc1)CO2	Fh CTSL1 inh 47.0
CC(=O)N1CCN(C(=S)c2ccc(N(C)C)cc2)CC1	none
N=C1C(c2nc(-c3ccc(F)cc3)cs2)=C(O)CN1CCCN1CCOCC1	VIM-2 inhibitor 11.8
COc1cccc(-c2n[nH]c(=S)n2Cc2ccco2)c1	VIM-2 inhibitor 9.1
O=C(O)CC/C(=C\c1ccc(Cl)c([N+](=O)[O-])c1)c1nc2ccccc2s1	VIM-2 inhibitor 9.2
Cc1c(OCC(=O)NC(Cc2ccc(Cl)cc2)C(=O)O)ccc2c3c(c(=O)oc12)CCCC3 (stereo not given)	none
COc1ccc(-c2[nH]ncc2-c2ccc(Cl)cc2)c(O)c1	Fh CTSL1 inh 17.3
CCc1c(C)c2ccc(OCC(=O)N(C)C)c(C)c2oc1=O	VIM-2 inhibitor 9.8
Cc1nc2cc(NC(=O)COc3ccc(C#N)cc3)ccc2n1-c1ccccc1	none
CCC1Oc2ccc(C)cc2N(CC(=O)N(Cc2ccc(C)o2)C2CCCC2)C1=O (stereo not given)	Fh CTSL1 inh 28
NS(=O)(=O)c1cnccc1Nc1ccc(Cl)c(Cl)c1	none
C=CCn1c(-c2cc(-c3ccccc3)sc2N)n[nH]c1=S	M18AAP inhibitor 28.3
Cc1ccc(NS(=O)(=O)c2cc([N+](=O)[O-])ccc2NNC(=S)Nc2cccc(Cl)c2)c(C)c1	M18AAP inhibitor 31.7
COc1cc(/C=N/NC(=O)/C(=C\c2ccc([N+](=O)[O-])cc2)NC(=O)c2ccccc2)cc(OC)c1O	M18AAP inhibitor 29
O=C(NCc1ccco1)c1cc2ccc(O)cc2oc1=O	M18AAP inhibitor 28.4
Cn1c(=O)n(C)c2cc(NC(=O)CCl)ccc21	Fh CTSL1 inh 23.9
Cc1c(O)ccc(/C=N/Nc2nc(-c3cccnc3)nc3ccccc23)c1O	M18AAP inhibitor 28.7
S=c1[nH]nc(Cc2ccccc2)n1-c1ccccc1	none
NNc1cc([N+](=O)[O-])cc2c1C(=O)N(Cc1ccccc1)S2=O (stereo not given)	M18AAP inhibitor 42
CCN(CC)S(=O)(=O)c1ccc2nnn(OCC(=O)Nc3cccc(C#N)c3)c2c1	Fh CTSL1 inh 80.6
COc1ccc(OC)c(N2CC(O)=C(c3nc4ccccc4s3)C2=N)c1	IMP-1 inhibitor 4.5
COc1cc(/C=C(/C#N)c2nc3ccccc3[nH]2)ccc1OCc1ccc(C(=O)O)o1	Fh CTSL1 inh 19.6
CC(=O)Nc1cccc(C(=O)Nc2cccnc2)c1	none
O=C(CNC(=O)c1ccco1)OC(C(=O)c1ccccc1)c1ccccc1 (stereo not given)	Fh CTSL1 inh 18.6
COCCN1Cc2cccc(C(=O)Nc3ccc(C)cc3)c2C1=O	none
Cc1cc(N2CCN(C(=O)c3ccco3)CC2)c2ccccc2n1	none
CCC(=O)Nc1nc2ccc(S(C)(=O)=O)cc2s1	none
CCN(CC)C(=O)CSc1nc2c(sc(=S)n2-c2ccccc2)c(=O)n1-c1ccc(OC)cc1OC	none
Cc1c2cnn(-c3ccccc3)c(=O)c2c(C)n1CCCC(=O)NCCN1CCN(C)CC1	none
COC(=O)C(NC(=O)CCc1c(C)nc2c(c(C)nn2-c2ccccc2)c1C)C(C)C (stereo not given)	IMP-1 inhibitor 4.6 (no result: Fh CTSL1 inh)
CC(=O)Oc1ccc2c(C)cc(=O)oc2c1	none
O=C(/C=C/Nc1ccc(F)cc1)c1ccc(Br)cc1	none
CC(=O)OCc1nc2ccccc2s1	none
O=C(Cc1ccccc1Cl)NC1(O)C(=O)c2ccccc2C1=O	Fh CTSL1 inh 26
Cc1c(C(=O)OCC(=O)Nc2ccc3c(c2)OCO3)cccc1[N+](=O)[O-]	none
Cc1cc(Cl)ccc1NC(=S)NCCN1CCOCC1	none
O=C1/C(=C/c2ccco2)SC(=S)N1CC1CCCO1 (stereo not given)	IMP-1 inhibitor 5.4
CCc1ccc(NC(=O)C2CCN(S(=O)(=O)c3cnc[nH]3)CC2)cc1	IMP-1 inhibitor 12
CCCc1nnc2n1N=C(c1ccc(C)cc1)CS2	none
O=C(O)C1Sc2[nH]c(=O)sc2C2c3cc(Br)ccc3OC(=O)C12 (stereo not given)	IMP-1 inhibitor 5.5
CC1=NN(C2=NS(=O)(=O)c3ccccc32)C(C)(O)C1 (stereo not given)	M18AAP inhibitor 31
COc1cc(C(=O)c2nccc3cc(OC)c(OC)cc23)c([N+](=O)[O-])cc1OC	Fh CTSL1 inh 42.1
CCc1cccc(C)c1NC(=O)C1=C(C(=O)O)CCCC1	IMP-1 inhibitor 7.8
CCOC(=O)c1cc(-c2ccc(N3CCOCC3)cc2)nn1-c1ccccc1C(=O)O	IMP-1 inhibitor 22.5
CC(C)c1nc2sc3c(=S)nc[nH]c3c2c2c1CCC2	IMP-1 inhibitor 4.5
CC(C)C(NS(=O)(=O)c1cccs1)C(=O)NCCN1CCN(c2ccccc2)CC1 (stereo not given)	Fh CTSL1 inh 47.8
O=C(O)CC/C(=C\c1ccc2c(c1)OCO2)c1nc2ccccc2s1	VIM-2 inhibitor 11.0
COc1cc(NC(=O)C2=COCCO2)c(OC)cc1Cl	none (no result: M18AAP inhibitor, IMP-1 inhibitor, VIM-2 inhibitor)
Cn1ncc(Cl)c1C(=O)Nc1ccc(CN2CCCCC2)cc1	none
O=C(NCc1ccco1)c1ccc(-c2cccc(Cl)c2)o1	none
COc1ccc(-c2nc3c(c(SCC(=O)N4CCOCC4)n2)Cc2c(CO)cnc(C)c2O3)cc1	IMP-1 inhibitor 6.3
O=C(COc1ccc2c3c(c(=O)oc2c1)CCCC3)N1C[C@H]2C[C@@H](C1)c1cccc(=O)n1C2	VIM-2 inhibitor 9.1
CCOc1cc(CNc2ccc(CNc3ncn[nH]3)cc2)ccc1OCc1ccccc1	M18AAP inhibitor 39.6
O=[N+]([O-])c1ccc(N/N=C/c2cccnc2)cc1	none
O=C(CCNC(=O)c1ccccc1Cl)Nc1ccc2c(c1)OCO2	none
CCN(Cc1ccccc1)C(=O)c1cc2c(=O)oc3ccc(C)cc3c2s1	none
CC1(C)COC2(OC1)C(=O)Nc1ccccc12	none
Cc1ccc(-c2ccc(C(=O)Nc3ccccc3)o2)c2ccccc12	none
Nc1ccc(C(=O)O)cc1	none (no result: M18AAP inhibitor, IMP-1 inhibitor, VIM-2 inhibitor)
COc1ccc(-c2n[nH]c(=S)n2Cc2ccccc2)cc1OC	VIM-2 inhibitor 7.8
O=C(CSc1nnc(CNC(=O)c2ccco2)o1)Nc1nc2ccccc2s1	M18AAP inhibitor 29
CCCN1Cc2cccc(C(=O)Nc3ccc(CN4CCCC4)cc3)c2C1=O	VIM-2 inhibitor 12
O=C(Nc1nn[nH]n1)C12CC3CC(CC(C3)C1)C2	VIM-2 inhibitor 9.0
COc1ccc(NS(=O)(=O)c2cccc(C(=O)NCc3ccco3)c2)cc1	none (no result: M18AAP inhibitor, IMP-1 inhibitor, VIM-2 inhibitor)
N#CC(C(=O)NCCc1ccccc1)c1nc2ccccc2nc1N1CCCCC1 (stereo not given)	none
COc1ccc(S(N)(=O)=O)cc1-c1nnc2c3ccccc3c(C)nn12	none
CC(C)(C)c1ccc(C(=O)NC(=S)Nn2cnnc2)cc1	M18AAP inhibitor 55
COc1ccc(-n2c(=O)c3c4c(sc3n3c(=S)[nH]nc23)CCC4)cc1	Fh CTSL1 inh 16.8
Cc1nn2c(-c3cccc(NC(=O)CN4CCOCC4)c3)nnc2c2ccccc12	none
